# According to article PMC3188443 (Biochemical pharmacology, 2010):
# Ends that are not written are not given here.
# Experiments:
# Stat3 [1] = biological target: T1, Stat3 (Mus musculus, UniProt P42227); test: Surface Plasmon Resonance analysis of binding to immobilized His-tagged Stat3; set-up: species or system murine; settings: 0-5 μM peptide as analyte
# Procedure, shortened: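 His-tagged Stat3 expressed in E. coli BL21(DE3), purified on a Ni-ion Sepharose column, and captured on a HisCap sensor chip by injecting 50 μg/ml protein. Analytes were unphosphorylated or phosphotyrosine gp-130 heptapeptides at 0-5 μM, passed over the chip. Running buffer was 1X PBS, 0.5% DMSO. Association and dissociation rate constants were fitted, and KD was taken as their ratio.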
# Stat3 [2] = biological target: T1, Stat3; assay type: binding, murine; settings: 150 nM His-Stat3, unlabeled peptide
# [3] = biological target: His-tagged murine Stat3 protein (murine) (UniProt P42227); test: SPR
# [4] = biological target: His-tagged murine Stat3 protein (murine) (UniProt P42227); test: fluorescence polarisation
# Chain of His-tagged murine Stat3 protein (murine) (P42227 whole entry): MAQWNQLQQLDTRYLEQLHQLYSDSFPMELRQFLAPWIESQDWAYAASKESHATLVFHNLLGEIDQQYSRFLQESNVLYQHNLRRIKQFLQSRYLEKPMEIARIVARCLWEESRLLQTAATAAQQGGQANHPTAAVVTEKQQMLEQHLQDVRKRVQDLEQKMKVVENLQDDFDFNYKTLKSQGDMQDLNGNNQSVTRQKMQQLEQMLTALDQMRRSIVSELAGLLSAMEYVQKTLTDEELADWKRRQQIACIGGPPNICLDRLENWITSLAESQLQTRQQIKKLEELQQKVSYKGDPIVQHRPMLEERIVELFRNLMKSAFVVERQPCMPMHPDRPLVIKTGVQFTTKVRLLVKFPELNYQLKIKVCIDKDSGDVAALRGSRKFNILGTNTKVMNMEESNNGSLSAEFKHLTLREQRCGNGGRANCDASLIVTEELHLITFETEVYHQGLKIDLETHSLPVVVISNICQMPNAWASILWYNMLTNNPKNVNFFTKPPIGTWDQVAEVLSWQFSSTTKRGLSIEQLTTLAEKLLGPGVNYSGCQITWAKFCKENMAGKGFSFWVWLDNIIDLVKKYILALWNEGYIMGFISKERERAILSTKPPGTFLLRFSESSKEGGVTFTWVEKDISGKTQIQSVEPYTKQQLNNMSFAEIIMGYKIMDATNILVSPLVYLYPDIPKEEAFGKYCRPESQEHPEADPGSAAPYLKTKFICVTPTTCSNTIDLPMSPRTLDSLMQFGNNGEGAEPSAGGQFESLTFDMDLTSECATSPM
# T1 sequence (P42227 whole entry): as above
binding to Stat3 (SPR) (Stat3 [1]),"inhibition in the FP assay, in words (Stat3 [2])",Kd [3] [nM],IC50 [4] [nM],Substance
no significant binding,no evidence of inhibition,–,–,GYLPQTV-NH2
–,–,24,300,"GpYLPQTV-NH2, high affinity Stat3-binding phosphoTyr peptide derived from the IL-6R subunit gp-130"
